A selection: hits, their analogues and other compounds. The true share with any hit is near 5.8%.
GASC1 inh: inhibitors of GASC-1 (KDM4C) histone demethylase, primary screen, biochemical, single concentration HTS | 96,000 compounds, 0.15% hits | inhibition, % at 12.5 µM | Lysine-specific demethylase 4C (Homo sapiens), Q9H3R0 | GST-KDM4C 2-372, H3K9me3 peptide, LANCE TR-FRET;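 active = mean replicate inhibition above about 25%, with at least 55% of replicates also reaching it, limit read from the data, passing the limit was not always enough; inconclusive = only one of those two conditions met; inactive = neither condition met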
Target sequence (Q9H3R0 2-372 limits assumed): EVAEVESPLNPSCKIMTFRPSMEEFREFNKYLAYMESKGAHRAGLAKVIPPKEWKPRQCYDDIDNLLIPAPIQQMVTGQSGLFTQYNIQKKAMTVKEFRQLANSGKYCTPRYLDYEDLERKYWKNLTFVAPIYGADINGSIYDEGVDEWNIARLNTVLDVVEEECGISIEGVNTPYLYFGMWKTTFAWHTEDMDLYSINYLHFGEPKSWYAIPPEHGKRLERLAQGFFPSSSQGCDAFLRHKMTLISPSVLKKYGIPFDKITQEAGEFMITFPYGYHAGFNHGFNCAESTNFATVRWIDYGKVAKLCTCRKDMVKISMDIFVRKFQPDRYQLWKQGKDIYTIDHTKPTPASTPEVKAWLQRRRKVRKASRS
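Assay system: GST-GASC-1 enzyme fragment 2-372 | Amount: 10 nM enzyme | Medium: HEPES buffer, pH 7.5, plus ascorbate | Reagent: H3K9me3 peptide substrate, Fe(II), 2-oxoglutarate | Doses: Single-point compound screen | Incubation: 30 min demethylation and 1 h detection at room temperature | Measured by: LANCE TR-FRET, excitation 340 nm, emissions 618 and 671 nm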
IDH1 R132H inh: inhibitors of IDH1 R132H reductase, primary screen, biochemical, plate reader, single point. Isocitrate dehydrogenase [NADP] cytoplasmic (Homo sapiens), O75874. diaphorase/resazurin fluorescence, 60 min. inhibition, % at 10 µM. 70,000 compounds, 0.18% hits. AID 624101, 2012; in the data active = inhibition above about 34%; inconclusive = no clear call, values can overlap the other calls; inactive = below about 11%
Target sequence (O75874 whole entry R132H): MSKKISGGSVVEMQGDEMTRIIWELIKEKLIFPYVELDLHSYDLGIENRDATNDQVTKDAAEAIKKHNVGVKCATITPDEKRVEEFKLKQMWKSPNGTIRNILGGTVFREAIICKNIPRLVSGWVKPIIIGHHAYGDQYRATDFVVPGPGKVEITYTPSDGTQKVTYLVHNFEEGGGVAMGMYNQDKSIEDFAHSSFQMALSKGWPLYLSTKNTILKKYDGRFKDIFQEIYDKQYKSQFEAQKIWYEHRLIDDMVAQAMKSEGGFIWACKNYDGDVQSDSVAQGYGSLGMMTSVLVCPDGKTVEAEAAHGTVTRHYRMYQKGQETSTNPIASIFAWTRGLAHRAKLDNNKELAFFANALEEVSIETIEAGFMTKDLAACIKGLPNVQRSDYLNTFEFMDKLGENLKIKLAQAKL
T cruzi growth-1: T. cruzi intracellular proliferation inhibitors, primary screen, cell-based, beta-gal Tulahuen parasites, NIH3T3 host, luminescence. T. cruzi beta-gal in NIH3T3, GalScreen luminescence, 90 h. inhibition, % at 8.34 µM. 77,000 compounds, 5.9% hits. AID 624255, 2012;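 active = mean inhibition above about 93%, with at least 55% of replicates each passing it, limit read from the data, passing the limit was not always enough; inconclusive = only one of those two conditions holds; inactive = neither condition holds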
Pf Dd2 growth: P. falciparum Dd2 growth inhibitors, primary screen, SYBR Green fluorescence, single dose replicates; activity change, % at 10 µM; 72 h; hits give low values; 94,000 compounds, 2.3% hits; in the data active = activity change below about -80%; inconclusive = no clear call, values can overlap the other calls
T cruzi growth-2: T. cruzi intracellular proliferation inhibitors, confirmation, cell-based, NIH3T3 host, beta-gal parasite, luminescence, cherry-pick | T. cruzi beta-gal in NIH3T3, GalScreen luminescence, 90 h | inhibition, % at 8.35 µM | shares compounds with T cruzi growth-1 | AID 651739, 2012 | 5,600 compounds, 72% hits;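 active = mean replicate inhibition above about 95% and at least 55% of replicates individually reaching it, limit read from the data; inconclusive = only one of the two criteria is met; inactive = neither criterion is met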
T cruzi growth-3: inhibitors of intracellular T. cruzi replication, confirmation, NIH3T3 host cells, beta-gal parasites, cherry-pick, set 2. shares compounds with T cruzi growth-1. T. cruzi beta-gal in NIH3T3, GalScreen luminescence, 90 h. inhibition, % at 2.09 µM. 5,600 compounds, 21% hits. AID 651740, 2012;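 active = mean inhibition above about 95%, with at least 55% of replicates also reaching it, limit read from the data; inconclusive = meets just one of the two conditions; inactive = meets neither condition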
3T3 cytotox: cytotoxicity in mouse NIH/3T3 fibroblasts, confirmation, cytotoxicity control for T. cruzi proliferation inhibitor project, cell-based, cherry-pick, single point; shares compounds with T cruzi growth-1; NIH/3T3 viability, CellTiter-Glo ATP luminescence, 90 h; cytotoxicity (signal decrease), % at 8.35 µM; 5,600 compounds, 14% hits;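 active = mean signal decrease across replicates above about 35% based on untreated-well scatter, with enough replicates individually passing, limit read from the data; inconclusive = no rule stated though some were filed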
3T3 cytotox 2: NIH/3T3 fibroblast cytotoxicity, confirmation, cytotoxicity control, cell-based, cherry-pick, single point, set 2; shares compounds with T cruzi growth-1; NIH/3T3 viability, CellTiter-Glo ATP luminescence, 90 h; inhibition, % at 24.9 µM; 5,600 compounds, 56% hits;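 active = mean loss of cell viability signal at or above a set limit, and enough replicates individually reaching it; inconclusive = meets only the mean limit or only the replicate share; inactive = meets neither condition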
Of the large screens only hits and unclear results are named; the others gave an inactive call (follow-up assays come after a bar, where shown).

COCCN(C[C@H]1[C@@H](c2ccccc2)[C@H](CO)N1C(C)=O)C(=O)c1ccncc1	T cruzi growth-1 inconclusive (no result: IDH1 R132H inh) | T cruzi growth-2 inactive | T cruzi growth-3 inactive | 3T3 cytotox inactive | 3T3 cytotox 2 inactive
C/C=C/c1ccc([C@@H]2[C@H](CO)N[C@H]2CN(CC)C(=O)c2ccccn2)cc1	none (no result: IDH1 R132H inh)
CO[C@@H]1CN(C)C(=O)c2cc(NS(=O)(=O)c3ccc(C)cc3)ccc2OC[C@H](C)N(C)C[C@@H]1C	none
CN1C(=O)c2cc(NC(=O)Cc3cccs3)ccc2OC[C@@H]2O[C@H](CC(=O)N[C@H]3CCN(Cc4ccccc4)C3)CC[C@H]21	none (no result: IDH1 R132H inh, Pf Dd2 growth)
COc1ccc(NC(=O)N2CCCCN3[C@H](C2)[C@H](c2ccc(C#Cc4ccccc4)cc2)[C@@H]3CO)cc1	T cruzi growth-1 99 (no result: GASC1 inh, IDH1 R132H inh) | T cruzi growth-2 109 | T cruzi growth-3 inactive | 3T3 cytotox inactive | 3T3 cytotox 2 56
CCn1c(SCC(=O)N2c3ccccc3Sc3ccccc32)nnc1-c1ccncc1	none (no result: GASC1 inh, T cruzi growth-1, Pf Dd2 growth)
CCCNC(=O)C[C@H]1C[C@H]2c3cc(NC(=O)CN(C)C)ccc3O[C@H]2[C@@H](CO)O1	T cruzi growth-1 101 | T cruzi growth-2 inactive | T cruzi growth-3 inactive | 3T3 cytotox inactive | 3T3 cytotox 2 inactive
COc1ccc(NC(=O)N2CCCCN3[C@H](C2)[C@@H](c2ccc(C#Cc4ccccc4)cc2)[C@@H]3CO)cc1	T cruzi growth-1 inconclusive (no result: GASC1 inh, IDH1 R132H inh) | T cruzi growth-2 104 | T cruzi growth-3 119 | 3T3 cytotox 60 | 3T3 cytotox 2 104
CC(C)CC#Cc1cnc2c(c1)C(=O)N([C@H](C)CO)C[C@@H](C)[C@@H](CN(C)Cc1ccccc1F)O2	none
C[C@@H]1CN([C@@H](C)CO)C(=O)c2cccc(NC(=O)Nc3ccc(C(F)(F)F)cc3)c2O[C@H]1CN(C)Cc1ccc(Oc2ccccc2)cc1	T cruzi growth-1 126 | T cruzi growth-2 109 | T cruzi growth-3 102 | 3T3 cytotox inactive | 3T3 cytotox 2 99
COc1ccc(C#Cc2ccc([C@H]3[C@@H](CO)N4CCCCN(C(=O)Nc5cccc(F)c5)C[C@@H]34)cc2)cc1	T cruzi growth-1 112.2 (no result: IDH1 R132H inh) | T cruzi growth-2 100.9 | T cruzi growth-3 108.7 | 3T3 cytotox inactive | 3T3 cytotox 2 inactive
COc1ccccc1-c1ccc2c(c1)O[C@H](CN(C)C(=O)c1ccncc1)[C@H](C)CN([C@H](C)CO)S2(=O)=O	none
C/C=C/c1ccccc1[C@@H]1[C@H](C#N)N(c2ncc(CC)s2)[C@H]1CO	none (no result: IDH1 R132H inh, T cruzi growth-1)
C[C@@H]1CCCCO[C@@H](CN(C)S(=O)(=O)c2ccc(F)cc2)[C@H](C)CN([C@@H](C)CO)C(=O)c2cc(NC(=O)Nc3ccc(F)cc3)ccc2O1	T cruzi growth-1 98.4 (no result: IDH1 R132H inh) | T cruzi growth-2 104.9 | T cruzi growth-3 inactive | 3T3 cytotox inactive | 3T3 cytotox 2 inactive
CCN(C[C@H]1N[C@@H](CO)[C@@H]1c1ccc(C2=CCCC2)cc1)C(=O)c1ccncc1	T cruzi growth-1 105 (no result: IDH1 R132H inh) | T cruzi growth-2 98 | T cruzi growth-3 inactive | 3T3 cytotox inactive | 3T3 cytotox 2 55
COc1ccc(S(=O)(=O)N(C)C[C@@H]2OCCCC[C@@H](C)Oc3ccc(N(C)C)cc3C(=O)N([C@H](C)CO)C[C@H]2C)cc1	none
COCC#Cc1ccc2c(c1)O[C@H](CN(C)Cc1ccncc1)[C@@H](C)CN([C@H](C)CO)S2(=O)=O	none
CC(=O)NC[C@H]1[C@H](c2ccc(-c3cccnc3)cc2)[C@H](CO)N1C(=O)C1CC1	T cruzi growth-1 111 (no result: IDH1 R132H inh) | T cruzi growth-2 inactive | T cruzi growth-3 inactive | 3T3 cytotox inactive | 3T3 cytotox 2 inactive
N#Cc1ccc(-c2ccc([C@H]3[C@@H](CO)N4CCCCN(C(=O)Nc5ccc(F)cc5)C[C@H]34)cc2)cc1	T cruzi growth-1 98 (no result: IDH1 R132H inh) | T cruzi growth-2 105 | T cruzi growth-3 105 | 3T3 cytotox inactive | 3T3 cytotox 2 104
COc1ccc(S(=O)(=O)Nc2ccc3c(c2)C(=O)N([C@@H](C)CO)C[C@@H](C)[C@H](CN(C)C)OCCCC[C@H](C)O3)cc1	none (no result: IDH1 R132H inh)
CN1c2ccc(C#Cc3cccc(F)c3)cc2[C@H]2[C@H](CCN2S(=O)(=O)c2ccccc2F)[C@@H]1CO	none (no result: IDH1 R132H inh)
COc1ccc(CN(C)C[C@H]2OCCCC[C@H](C)Oc3ccc(NC(=O)C4CCCCC4)cc3C(=O)N([C@@H](C)CO)C[C@@H]2C)cc1	T cruzi growth-1 104.4 | T cruzi growth-2 106.7 | T cruzi growth-3 inactive | 3T3 cytotox inactive | 3T3 cytotox 2 68.6
O=C1CN(Cc2ccc(F)cc2)C[C@H]2[C@@H](c3ccc(-c4ccccc4)cc3)[C@@H](CO)N12	none (no result: IDH1 R132H inh, T cruzi growth-1)
O=S(=O)(c1ccccc1)N1CCCCN2[C@H](CO)[C@H](c3ccc(C#CC4CCCC4)cc3)[C@@H]2C1	none (no result: IDH1 R132H inh)
N#C[C@@H]1[C@H](c2ccc(C#Cc3cccc(F)c3)cc2)[C@@H](CO)N1C(=O)C1CCC1	T cruzi growth-1 106.6 (no result: IDH1 R132H inh) | T cruzi growth-2 102.7 | T cruzi growth-3 107.9 | 3T3 cytotox inactive | 3T3 cytotox 2 79.8
Cc1ccc(S(=O)(=O)Nc2ccc3c(c2)C(=O)N([C@@H](C)CO)C[C@@H](C)[C@H](CN(C)S(=O)(=O)c2ccc(F)cc2)OCCCC[C@H](C)O3)cc1	T cruzi growth-1 121.3 | T cruzi growth-2 109.9 | T cruzi growth-3 inactive | 3T3 cytotox inactive | 3T3 cytotox 2 inactive
O=C(Nc1ccc(F)cc1)N1C[C@H]2[C@@H](c3ccccc31)[C@H](CO)N2C(=O)c1ccccc1	T cruzi growth-1 101.9 (no result: IDH1 R132H inh) | T cruzi growth-2 97.8 | T cruzi growth-3 inactive | 3T3 cytotox inactive | 3T3 cytotox 2 inactive
C/C=C/c1ccc([C@H]2[C@@H](CO)N(c3ncc(CC)s3)[C@H]2C#N)cc1	T cruzi growth-1 97.8 (no result: IDH1 R132H inh) | T cruzi growth-2 inactive | T cruzi growth-3 inactive | 3T3 cytotox inactive | 3T3 cytotox 2 inactive
COc1ccc(N(CC(=O)N2CCOCC2)S(C)(=O)=O)c(OC)c1	none (no result: GASC1 inh, T cruzi growth-1, Pf Dd2 growth)
OC[C@@H]1[C@H](c2ccc(C#CC3(O)CCCC3)cc2)[C@@H]2CN(Cc3cccnc3)CCCCN12	T cruzi growth-1 101.2 (no result: IDH1 R132H inh) | T cruzi growth-2 107.5 | T cruzi growth-3 inactive | 3T3 cytotox inactive | 3T3 cytotox 2 inactive

Screens as filed in PubChem.
